A short description of series [1]: Stability in CD-1 mouse liver microsome assessed as parent compound remaining at 1 uM measured after 30 mins in presence of NADPH by LC-MS/MS analysis. The class given is ADME. As to conditions: liver microsomes, read-out: Stabilty; call rule not given here. Put shortly:
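Liver microsomes (male CD-1 mouse or pooled human), 1 mg/mL protein, compound 1 µM, 37°C with shaking. Started with 1 mM NADPH or run without cofactor. Quenched with ice-cold ACN/MeOH containing internal standard. Parent quantified by LC-MS/MS; 30 min concentration normalised to time zero.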
A general note: Liver microsomes are vesicles of endoplasmic reticulum, rich in cytochrome P450 enzymes.

In series [2] the test system is Mycobacterium tuberculosis. The series is described as follows: Antitubercular activity against Mycobacterium tuberculosis isolate 12525 incubated for 7 days by microplate alamar blue assay. The class given is functional. As to conditions: isolate 12525, 168 h, time 7 day. The procedure, abridged: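 MIC determined by microplate alamar blue assay (MABA) following a published protocol.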
Background: Resazurin is reduced to fluorescent resorufin, in cell work by metabolically active cells.

The nature of series [3]: Tmax in Balb/c mouse at 25 mg/kg, po by LC-MS/MS analysis. The class given is ADME, organism-based. As to conditions: in vivo. Put shortly: (§1)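 Female BALB/c mice, 20-25 g, five per route. Dosed 25 mg/kg p.o. in 0.5% carboxymethyl cellulose or 2.5 mg/kg i.v. in 10% DMSO/saline. Blood sampled 5 min-72 h (p.o.) or 2 min-48 h (i.v.), quantified by LC/MS/MS with ESI+. Parameters by non-compartmental analysis; F = (AUCpo×dose_iv)/(AUCiv×dose_po)×100%.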

Series [4] can be described thus: Cmax in Balb/c mouse at 25 mg/kg, po by LC-MS/MS analysis. The class given is ADME, organism-based. Also noted: route oral, dose 25 mg/kg. Particulars: in vivo. Put shortly: (§2)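 Female BALB/c mice (20–25 g), five per route. Oral dose 25 mg/kg in 0.5% carboxymethyl cellulose; i.v. dose 2.5 mg/kg in 10% DMSO/physiological saline. Blood sampled 5 min–72 h after p.o. and 2 min–48 h after i.v. Analyte quantified by LC/MS/MS (ESI positive, C18, isocratic methanol/water). Parameters from non-compartmental analysis.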

The nature of series [5]: AUC (0 to t) in Balb/c mouse at 25 mg/kg, po by LC-MS/MS analysis. Also noted: dose 25 mg/kg. As to conditions: in vivo. The class given is ADME, organism-based. Put shortly: as §2
Series [6] can be described thus: Terminal half life in Balb/c mouse at 2.5 mg/kg, iv by LC-MS/MS analysis. The class given is ADME, organism-based. As to conditions: in vivo, read-out: beta t1/2 (converted). The procedure, abridged: as §1
Series [7] is described as follows: Cmax in Balb/c mouse at 2.5 mg/kg, iv by LC-MS/MS analysis. The class given is ADME, organism-based. Also noted: route intravenous, dose 2.5 mg/kg. Particulars: in vivo. The procedure, abridged: as §2
Series [8] can be described thus: Toxicity in CD-1 mouse assessed as increase in bone marrow micronucleus formation up to 2000 mg/kg, po administered daily via gavage for 2 days measured measured 18 to 24 hrs post last dose by microscopic analysis. The class given is organism-based. Particulars: in vivo, 48 h, time 2 day. Put shortly:
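Male CD-1 (ICR) mice, 28.3-33.3 g, 3 per group. Oral gavage on 2 consecutive days, 24 h apart, at 100-2000 mg/kg; 500, 1000 and 2000 mg/kg analysed. Bone marrow harvested 18-24 h after last dose and scored microscopically for micronucleus frequency and PCE/total erythrocytes.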

Series [9] can be described thus: Mutagenicity in Salmonella typhimurium TA100 up to 1000 ug measured after 48 to 72 hrs in absence of S9 fraction by Ames test. The class given is toxicity. As to conditions: salmonella enterica subsp. enterica serovar typhimurium, dose <=1000 µg, time 48-72 hrs. Put shortly: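 Mini-Ames test in S. typhimurium TA100, up to 1000 μg/well, DMSO vehicle. Run with 10% S9 mix or PBS in molten top agar on minimal agar, 37 °C for 48-72 h. Revertants counted manually. Positive if revertants rise ≥2-fold over vehicle mean in a dose-related manner.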

Series [10] is described as follows: Mutagenicity in Salmonella typhimurium TA100 up to 1000 ug measured after 48 to 72 hrs in presence of S9 fraction by Ames test. Particulars: salmonella enterica subsp. enterica serovar typhimurium, dose <=1000 µg, time 48-72 hrs. The class given is toxicity, subcellular. Put shortly: (§3)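 Mini-Ames, plate incorporation in 6-well format. Bacteria, compound (DMSO vehicle, top 1000 µg/well), and 10% S9 mix or PBS were mixed into molten agar at 45°C and poured over minimal agar, then incubated 37°C for 48-72 h. Revertants were counted manually and the background lawn inspected. A result is positive at ≥2-fold the mean vehicle revertants with a dose-related increase.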
Background: In the Ames test, an excess of revertant colonies over the control signals mutagenicity.

Series [11] in a line: Mutagenicity in Salmonella typhimurium TA98 up to 1000 ug measured after 48 to 72 hrs in presence of S9 fraction by Ames test. The class given is toxicity, subcellular. As to conditions: salmonella enterica subsp. enterica serovar typhimurium, dose <=1000 µg, time 48-72 hrs. The procedure, abridged:
as §3

The target of series [12] is Voltage-gated inwardly rectifying potassium channel KCNH2 (Homo sapiens, UniProt Q12809). As to the kind of experiment: Inhibition of human ERG expressed in HEK293 cells by whole cell manual patch clamp method. The class given is cell-based. The procedure, abridged: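 HEK293 cells stably transfected with hERG; currents recorded by whole-cell manual patch clamp at 25 °C, sampled at 10 kHz. Five concentrations (0.3–30 μM) in duplicate for IC50; dofetilide as positive control.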

The nature of series [13]: Inhibition of human CaV alpha1c/alpha2/delta/beta2a expressed in HEK293 cells measured after 60 mins by fluo-4 AM dye based fluorescence assay. The class given is cell-based. Particulars: HEK293, 1 h. Put shortly: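 HEK-293 cells stably expressing human Cav1.2 (α1c, α2/δ, β2a) plus Kir2.3, seeded 1.2×10^4/well overnight in 1% FBS medium. Loaded with fluo-4 AM (4 μM), probenecid (5 mM) and brilliant black (1 mM) in 2× dye solution, 60 min at 37 °C. Ten concentrations from 1.52 to 30000 nM, duplicate, read on FLIPR (ex 470-495, em 515-575 nm). Inhibition normalised to KCl EC80 and solvent control; IC50 fitted.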

In series [14] the target is T1, Amine oxidase [flavin-containing] B (Homo sapiens, UniProt P27338).
T1 sequence (P27338 whole entry): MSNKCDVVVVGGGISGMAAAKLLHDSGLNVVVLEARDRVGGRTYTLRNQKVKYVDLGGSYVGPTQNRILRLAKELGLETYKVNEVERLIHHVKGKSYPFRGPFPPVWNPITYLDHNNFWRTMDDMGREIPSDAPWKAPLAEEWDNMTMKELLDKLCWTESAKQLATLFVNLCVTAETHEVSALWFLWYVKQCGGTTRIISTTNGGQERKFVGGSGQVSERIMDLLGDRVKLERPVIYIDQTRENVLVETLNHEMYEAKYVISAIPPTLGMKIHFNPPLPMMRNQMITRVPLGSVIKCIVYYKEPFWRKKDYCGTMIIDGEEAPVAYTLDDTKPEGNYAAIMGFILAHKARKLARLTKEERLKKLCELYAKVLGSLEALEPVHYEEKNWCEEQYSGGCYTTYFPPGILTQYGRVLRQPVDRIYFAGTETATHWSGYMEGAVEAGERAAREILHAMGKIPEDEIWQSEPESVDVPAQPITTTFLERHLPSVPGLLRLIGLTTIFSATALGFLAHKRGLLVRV
As to the kind of experiment: Inhibition of recombinant human MAOB expressed in baculovirus infected insect cells using kynuramine as substrate measured after 20 mins by LC-MS/MS analysis. The procedure, abridged:
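Recombinant human MAO-A or MAO-B (50 μg/mL) in 100 mM potassium phosphate pH 7.4 with 5 mM MgCl2. Kynuramine substrate at 50 μM (MAO-A) or 25 μM (MAO-B). […] 4-Hydroxyquinoline formation measured by LC-MS/MS versus vehicle; IC50 derived.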

SMILES strings stand for the structures. In brackets after ≈: the same amount, converted by molar mass.

Sequence of Voltage-gated inwardly rectifying potassium channel KCNH2 (Q12809 whole entry): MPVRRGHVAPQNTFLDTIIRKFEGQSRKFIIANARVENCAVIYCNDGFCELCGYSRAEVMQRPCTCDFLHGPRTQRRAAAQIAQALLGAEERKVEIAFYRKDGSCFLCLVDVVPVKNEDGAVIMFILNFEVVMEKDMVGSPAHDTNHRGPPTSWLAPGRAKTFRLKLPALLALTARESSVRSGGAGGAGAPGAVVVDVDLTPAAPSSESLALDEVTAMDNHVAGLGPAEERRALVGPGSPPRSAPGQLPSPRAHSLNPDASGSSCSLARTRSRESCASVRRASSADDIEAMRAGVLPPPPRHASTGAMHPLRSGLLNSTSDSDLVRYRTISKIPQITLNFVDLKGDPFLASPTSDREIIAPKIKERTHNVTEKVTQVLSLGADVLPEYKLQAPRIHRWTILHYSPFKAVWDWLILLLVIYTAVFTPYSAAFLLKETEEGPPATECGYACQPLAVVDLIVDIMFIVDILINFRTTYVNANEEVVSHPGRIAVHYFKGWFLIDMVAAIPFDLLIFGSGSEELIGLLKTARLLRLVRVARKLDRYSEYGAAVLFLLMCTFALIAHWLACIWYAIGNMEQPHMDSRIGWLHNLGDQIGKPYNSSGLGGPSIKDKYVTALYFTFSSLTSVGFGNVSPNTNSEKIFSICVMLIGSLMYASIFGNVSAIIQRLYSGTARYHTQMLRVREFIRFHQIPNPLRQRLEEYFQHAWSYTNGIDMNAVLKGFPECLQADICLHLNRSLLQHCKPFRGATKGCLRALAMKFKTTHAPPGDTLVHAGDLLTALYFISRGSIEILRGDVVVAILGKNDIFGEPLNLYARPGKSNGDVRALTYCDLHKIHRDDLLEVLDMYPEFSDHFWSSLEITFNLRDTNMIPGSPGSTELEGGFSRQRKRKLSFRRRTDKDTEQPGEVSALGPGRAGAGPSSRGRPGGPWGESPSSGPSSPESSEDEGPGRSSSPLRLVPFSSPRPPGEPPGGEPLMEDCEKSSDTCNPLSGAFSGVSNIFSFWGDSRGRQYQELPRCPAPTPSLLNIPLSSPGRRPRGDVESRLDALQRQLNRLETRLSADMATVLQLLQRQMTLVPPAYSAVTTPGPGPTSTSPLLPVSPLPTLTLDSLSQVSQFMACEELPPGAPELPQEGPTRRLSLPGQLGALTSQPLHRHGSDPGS

By MIC is commonly meant the lowest concentration that inhibits growth of the organism. The Tmax is the time from dosing to the highest level. As a reminder, the Cmax is the peak of the concentration-time curve. The AUC(0-t) is the area under the concentration-time curve up to a stated or last time point. High values mean high exposure, low ones low exposure. In general, IC50 refers to the point on the concentration scale where inhibition reaches its midpoint. Turning to `CC(=O)NC[C@@H]1OC(=O)N2c3cc(F)c(N4CC[S+]([O-])CC4)cc3OC[C@@H]12`, the remaining at 0.5 h, 1 µM in [1] turned out to be 100%. In series [2], the MIC turned out to be 0.46 mg/L (≈ 1.16 µM). Further, the Tmax in series [3] is 30 min. Besides, the Cmax in series [4] is 1.52 µg/mL; in series [7], 0.115 µg/mL. In series [5], this compound had an AUC(0-t) of 8.75 µg·h/mL. The half-life in [6] was 229 min. Also, the Activity entry in [8], in series [9], in [10] and in series [11] was “Non-Toxic” throughout. In addition, the IC50 in series [12] was more than 30 µM; in series [13], more than 30 µM; in series [14], more than 100 µM.

Regarding `CC(=O)NC[C@@H]1OC(=O)N2c3cc(F)c(N4CCSCC4)cc3OC[C@@H]12`, the remaining at 0.5 h, 1 µM in [1] came to 48.7%. The compound also gave an MIC in series [2] of 0.03 mg/L (≈ 0.0787 µM). In addition, the Tmax in series [3] is 15 min. Also, the Cmax in series [4] is 3 µg/mL; in series [7], 4.2 µg/mL. The compound further gave an AUC(0-t) in series [5] of 6.48 µg·h/mL. In addition, the half-life in [6] was 55.4 min. The Activity entry in [8], in [9], in [10] and in [11] was “Non-Toxic” in each case. Moreover, the IC50 in series [12] was more than 30 µM; in series [13], more than 30 µM; in [14], 3.2 µM.

For the origin of these results see ChEMBL document CHEMBL4725282, “Discovery of a Conformationally Constrained Oxazolidinone with Improved Safety and Efficacy Profiles for the Treatment of Multidrug-Resistant Tuberculosis” (J Med Chem, 2020).
